High-throughput results (PubChem BioAssay)
Shown are actives, neighbours in structure and some others; about 2% of the full set was active somewhere.
Furin inhibitor: human furin inhibitors, primary screen, biochemical, fluorescence intensity | 220,000 compounds, 0.061% hits | purified furin, fluorogenic substrate cleavage | inhibition, % at 20 µM or 30 µM | P09958; in the data active = inhibition above about 25%
Target sequence (P09958 108-714 limits assumed): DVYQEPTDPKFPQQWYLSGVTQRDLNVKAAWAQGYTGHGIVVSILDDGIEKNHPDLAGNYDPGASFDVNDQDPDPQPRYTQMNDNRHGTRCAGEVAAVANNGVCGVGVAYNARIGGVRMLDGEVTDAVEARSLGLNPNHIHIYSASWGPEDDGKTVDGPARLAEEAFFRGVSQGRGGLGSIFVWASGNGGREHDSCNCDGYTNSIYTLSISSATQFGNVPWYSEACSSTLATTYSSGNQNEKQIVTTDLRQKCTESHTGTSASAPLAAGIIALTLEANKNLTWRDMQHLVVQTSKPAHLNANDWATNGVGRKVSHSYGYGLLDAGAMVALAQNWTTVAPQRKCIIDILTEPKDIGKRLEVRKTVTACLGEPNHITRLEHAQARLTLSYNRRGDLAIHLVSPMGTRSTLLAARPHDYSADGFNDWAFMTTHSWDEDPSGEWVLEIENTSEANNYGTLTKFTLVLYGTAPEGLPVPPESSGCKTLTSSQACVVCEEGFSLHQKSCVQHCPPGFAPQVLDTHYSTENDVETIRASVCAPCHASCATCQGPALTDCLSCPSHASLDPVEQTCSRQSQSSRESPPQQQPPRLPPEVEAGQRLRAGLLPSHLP
Insulin prom up: insulin promoter activators in MIN6 cells, imaging, high-content screening, mouse beta cells; MIN6 insulin promoter-GFP reporter; active compounds read high; z-score at 5 µM; 190,000 compounds, 0.3% hits;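 active = z-score above 3 at 5 µM with at least 500 cells counted in the well; inconclusive = wells under 500 cells, flagged as cytotoxic or low count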
Autophagy HCS: autophagy modulators in MEF cells, primary screen, imaging, high-content, MEF GFP-LC3; MEF GFP-LC3 puncta imaging; test concentration mostly 10 µM; calls only at 10 µM (by protocol); 190,000 compounds, 0.98% hits; AID 463193, 2010;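 active = percentage of spot-positive cells more than 3 SD above its plate mean, without a fluorescence outlier flag or 80% toxicity; inconclusive = no clear call, values can overlap the other calls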;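 note: spot-positive cell cutoff set from DMSO-treated cells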
HSV augment: enhancers of HSV replication in host cells, fold increase, host cell viability | 220,000 compounds, 0.005% hits | maximum fold increase | HSV replication augmentation in cells; in the data active = maximum fold increase above about 1.5; inconclusive = no clear call, values can overlap the other calls; tested in PC3 cells
Insulin prom inh: inhibitors of insulin promoter-driven GFP, primary screen, imaging, TRM-6 cells, eGFP reporter, cell count | reporter expression induced with tamoxifen | inhibition, % at 2 µM | 130,000 compounds, 0.9% hits | AID 1273, 2008;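 active = inhibition above the mean plus 3 SD, with well images judged a real hit on visual review, cut at about 60% in these data, passing the limit was not always enough; inconclusive = inhibition over the cutoff but images rejected on review; inactive = inhibition not above the cutoff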
Dynein cargo inh: inhibitors of GR-EGFP nuclear translocation, primary screen, dynein cargo transport inhibitor project, imaging, high-content, 3617.4 mouse cells; 220,000 compounds, 0.47% hits; AID 1381, 2008; z-score, hits read low; test concentration mostly 20 µM; stimulated with dexamethasone, 1 µM; active compounds read low;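 active = plate z-score of nuclear minus cytoplasmic receptor signal below a set negative limit, without overly bright fluorescence or cell loss, cut at about -3.5 in these data, passing the limit was not always enough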;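 note: z-score of nuclear minus cytoplasmic ring GR-EGFP intensity difference per well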
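Buffer or medium: tetracycline-free induction medium containing charcoal-stripped FBS / Reagent: dexamethasone agonist, 1.0 µM final, for 30 min / Technique: automated 10x imaging of fixed Hoechst-stained cells / Times: induction 48 h, compound 1 h, agonist 30 min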
Active calls of the source: *; i = inactive; ? = inconclusive; . = not tested or not shown; + = active, no number.

SMILES	Furin inhibitor	Insulin prom up	Autophagy HCS	HSV augment	Insulin prom inh	Dynein cargo inh
CN(C)c1ccc(/C=C2\C(=N)N3C(=NC2=O)Sc2cc(S(C)(=O)=O)ccc23)cc1	-10.3	.	.	?	.	-0.863
Cn1c(=NC(=O)c2ccccc2[N+](=O)[O-])sc2cccc(F)c21	-12.5	0.26	.	i	.	1.69
CC(=O)C(=Cc1cn(-c2ccccc2)nc1-c1ccccc1)C(C)=O	-25.5	3.2*	i	i	.	-1.59
CCN1C(=O)C(CC(=O)N2CCN(C(c3ccccc3)c3ccccc3)CC2)N(CC)C1=O (stereo not given)	-15.1	0.47	+	i	25.0	0.774
CC(C)(C)C(=O)/C(C#N)=C/c1cccs1	-16.4	.	.	i	.	0.272
COc1ccc(-c2c3c(=O)n(C)c(=O)n(C)c3cn2Cc2cccnc2)cc1	-23.8	0.29	i	i	73.3*	-1.03
O=C(/C=C/c1ccc2c(c1)OCO2)Nc1ccc(Cl)cn1	-22.0	-0.86	i	i	72.7*	0.497
CC(C)(C)c1nc2ccccc2[nH]1	-10.4	1.38	i	i	79.7*	1.17
CCOc1ccc(NC(=O)c2nsc(Cl)c2Cl)cc1	-13.9	-0.1	+	i	.	0.971
O=C(N/N=C/C(Br)=C\c1ccccc1)c1n[nH]c2c1CCC2	-2.9	?	+	.	-38.9	2.65
COc1ccc(CNC(=O)/C=C/C(=O)O)cc1OC	-0.3	0.44	i	i	.	-0.42
C=CCn1c(SCC(=O)N2CCN(c3ccccc3)CC2)nnc1-c1ccco1	4.7	-0.33	i	i	76.9*	2.7
CC(C)SC1=NC(C)(C)C=C(/C=C/c2ccc(Cl)cc2Cl)N1	-12.6	3.58*	i	i	-61.3	0.147
Cc1cc(NC(=O)c2ccc3c(c2)C(=O)N(C)C3=O)no1	-11.9	.	i	i	7.1	0.911
NS(=O)(=O)c1cnccc1Nc1ccc(Cl)c(Cl)c1	-19.5	0.05	i	i	-41.7	-0.213
N#C/C(=C/c1ccc(-c2cc(C(=O)O)cc(C(=O)O)c2)o1)c1nc2ccccc2s1	3.9	3.02*	i	?	6.2	0.816
CCOc1cc(/C=C2/NC(=O)NC2=O)cc(Br)c1OCc1ccc(C(=O)O)cc1	-9.9	1.69	+	i	41.7	-0.716
CCOC(=O)N1CCN(C(=O)c2ccc(OC)c(S(=O)(=O)N3CCOCC3)c2)CC1	-22.5	-0.02	i	i	77.8*	1.16
O=C(NCc1ccccc1)c1noc2c1CCCCC2	-25.4	0.22	+	i	.	-0.0381
COC(=O)C1=C(COc2ccc(C=O)cc2OC)NC(=O)NC1c1cc(C)ccc1C (stereo not given)	-22.4	.	i	i	46.7	-0.604
CCn1c(C)c(C(C)=O)c(N2CCN(C(c3ccccc3)c3ccccc3)CC2)nc1=S	-15.3	-0.44	+	i	-25.0	-0.831
COc1ccc(NC(=O)CCl)cn1	-18.4	0.76	.	i	.	1.02
Cc1ccc(CNC(=O)C2CCCN(S(=O)(=O)c3c(C)noc3/C=C/N(C)C)C2)cc1 (stereo not given)	-23.5	0.17	.	i	.	0.246
CCN1C(=O)/C(=C\c2nc3ccccc3c(=O)n2CC)c2ccccc21	10.6	0.53	+	i	.	-0.351
NC(=O)CSc1nccn1Cc1ccc(Cl)cc1	-13.5	0.29	i	i	.	0.0516
SMILES	Furin inhibitor	Insulin prom up	Autophagy HCS	HSV augment	Insulin prom inh	Dynein cargo inh
CCOc1ccc(NC(=O)/C(C#N)=C/c2ccc(N3CCCC3)c(C)c2)cc1	-30.6	-0.3	+	?	.	-1.56
Cc1cc(C)c2c(=O)n(CC(=O)NCCCN3CCOCC3)sc2n1	-21.1	-1.08	i	i	.	-3.38
Cc1ccc(NC(=O)N2CCCC2C(=O)NCC2CCCO2)cc1 (stereo not given)	-7.8	-0.29	i	i	.	0.442
CCCCC(=O)Nc1ccccc1C(=O)N1CCOCC1	-330.0	0.54	i	i	71.0*	-0.00186
CCOc1ccc(-n2ccnc2SCC(=O)Nc2nnc(CC)s2)cc1	0.8	-0.58	i	i	81.8*	-1.55
COc1nc(NCCN2CCOCC2)nc(Nc2ccccc2)n1	-25.5	0.22	i	i	-20.0	-0.229
COc1cc(CN2CCNC(=O)C2CC(=O)NCc2csc(C(C)C)n2)cc(OC)c1 (stereo not given)	-15.8	-0.22	i	i	.	-0.0165
O=C(CSc1nc2c(sc3ccccc32)c(=O)n1-c1ccccc1)NCc1ccco1	-13.0	-0.33	i	i	72.7*	0.0853
CCOC(=O)N1CCN(c2ccc(N3C(=O)CCCC3=O)cc2[N+](=O)[O-])CC1	-30.6	-0.35	i	i	-14.3	-0.558
CCOC1(c2ccccc2)CC1C(=O)N/N=C/c1cccc([N+](=O)[O-])c1 (stereo not given)	-17.0	-0.43	.	i	.	-0.587
CN(C)CCNc1oc(COc2ccc(-c3ccccc3)cc2)nc1C#N	-0.5	-1.18	+	i	30.8	2.95
Cc1ccc(S(=O)(=O)CC(CN2CCOCC2)N2CCOCC2)cc1 (stereo not given)	-22.7	0.1	i	i	50.0	-0.00346
CCC(=O)Nc1cccc(C(=O)/C=C/c2cc(Br)ccc2OC)c1	-0.3	0.08	i	i	94.3*	-2.03
CCOC(=O)c1cc(=O)n2nc(-c3ccccc3F)nc2s1	-15.4	0.98	i	i	85.7*	-2.04
CC(=O)Nc1ccc(NC(=O)Cc2ccc(S(=O)(=O)N3CCCCC3)s2)cc1	-16.1	.	i	i	80.0*	0.0408
CSCCC(NC(N)=O)C(=O)Nc1ccc(F)c(Cl)c1 (stereo not given)	-20.2	-0.31	.	i	.	0.17
O=c1oc2ccccc2cc1-c1csc(Nc2nc3c(F)cccc3s2)n1	1.2	-0.61	+	i	-20.0	2.84
Cc1cc(C)c2nc(C)cc(Nc3ccc(C(=O)N(C)C)cc3)c2c1	15.7	-0.42	.	i	.	-0.345
C(=N\NC1=Nc2cccc3cccc1c23)/c1ccccc1	-22.0	0.59	i	i	-34.4	-0.044
c1ccc(-c2nc(-c3cccs3)[nH]c2-c2ccccc2)cc1	-20.5	-0.54	i	i	50.0	-0.284
O=C(O)CCCC(=O)Nc1ccccc1C(=O)N1CCOCC1	-2.8	-0.6	i	i	.	2.94
NS(=O)(=O)c1ccc(CCNC(=O)CNS(=O)(=O)c2cccc(Br)c2)cc1	-22.8	0.93	i	i	.	1.12
O=C(Cn1c(=O)oc2ccccc21)NCCc1ccccc1Cl	-12.9	-1.11	i	i	.	-1.46
COc1ccc(C(=O)NNC(=O)Nc2ccc(Cl)cc2)cc1	-21.3	0.8	i	i	.	-0.997
CN1CCN(c2nc3ccccn3c(=O)c2/C=C(\C#N)S(=O)(=O)c2ccccc2)CC1	-2.1	-0.17	.	i	.	-0.29
CCc1nc(CN2CCCC(C(=O)c3ccc4c5c(cccc35)CC4)C2)c(C)[nH]1 (stereo not given)	2.5	-2.13	+	i	-14.3	0.558
